Experimental data: ChEMBL document CHEMBL1122835, “Synthesis and pharmacology of the potent angiotensin-converting enzyme inhibitor N-[1(S)-(ethoxycarbonyl)-3-phenylpropyl]-(S)-alanyl-(S)-pyroglutamic acid” (J Med Chem, 1985)

How the values were obtained:
Rattus norvegicus [1] = assay: Effective dose to produce ACE inhibition in rat, administered intravenously; assay type: functional; details: iv
Method in brief: (§1)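 Male Charles River CD rats, 380–500 g, anesthetized with pentobarbital Na 15 mg/kg plus barbital 220 mg/kg ip, held at 37 °C. Femoral artery pressure recorded. AI 0.3 μg/kg and AII 0.1 μg/kg given iv as challenges. Cumulative iv drug in saline, 0.01–0.81 mg/kg, each dose followed by AI/AII challenges at 5-min intervals. ED50 = 50% change from control response, by linear regression.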

Rattus norvegicus [2] = assay: Percent change was determined in bradykinin depressor response in anesthetized normotensive rat, administered intravenously at dose 0.0033 mg/kg; assay type: functional; details: route intravenous
Method in brief: (§2)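 Anesthetized (pentobarbital/barbital ip) male Charles River CD rats, 380–500 g, kept at 37 °C. Femoral artery blood pressure recorded. Control depressor response to bradykinin 1 μg/kg iv, then cumulative iv drug in 0.9% saline (1 mL/kg), 0.0033–0.27 mg/kg. Bk challenge 5 min after each dose. ED50 = dose giving a 50% change from control, by linear regression; N = 8.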

Rattus norvegicus [3] = assay: Decrease in systolic blood pressure of Spontaneous Hypertensive Rats (SHR) pretreated with hydrochlorothiazide upon oral administration at 10 mm/kg; assay type: functional, Artery
Method in brief: (§3)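 Male SHR, 13 weeks old, given HCTZ 25 mg/kg po in 0.25% methylcellulose daily for 3 days. Drug given orally in water (5 mL/kg) 1 h after the third dose. Tail-cuff systolic pressure and pulse-count heart rate taken 1.5 h later after 20 min warming at 38 °C. ANOVA with Duncan's test; ED30 by linear regression.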

Canis familiaris [4] = assay: Effect on pressor response of angiotensin II in conscious dog at 60-65 min, dose 2 mg/kg administered orally; assay type: functional, Canis lupus familiaris; details: route oral
Method in brief: (§4)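 Conscious fasted mongrel dogs of both sexes, 6.8–15.3 kg, with femoral cannulas. Drug given orally in 0.25% methylcellulose with 3% glycerin (2 mL/kg), n = 4 per dose. AI 0.3, AII 0.1 and NE 1 μg/kg iv challenges. The second pre-dose set served as control; response measured at 60–65 min post-dose.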

Rattus norvegicus [5] = assay: Change in heart rate was determined in renal hypertensive rat, administered orally at a dose 100 mg/kg; assay type: functional; details: route oral
Method in brief: (§5)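 Renal hypertensive rats were prepared by clipping the left renal artery (0.22-mm clip) in 4-week-old male CD rats and held 6 weeks. Overnight-fasted rats were dosed orally with aqueous solution (5 mL/kg), water as control. Tail-cuff systolic pressure and heart rate measured 2 h post-dose. ANOVA with Duncan's test; ED30 by linear regression.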

Canis familiaris [6] = assay: Effect on pressor response of angiotensin II in anesthetized dog, dose 0.3 mg/kg administered intravenously; assay type: functional, Canis lupus familiaris; details: route intravenous
Method in brief: (§6)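 Mongrel dogs, 7.3–15.5 kg, anesthetized with barbital/pentobarbital iv, tracheotomized and vagotomized, n = 4. Cumulative iv doses in saline (0.2 mL/kg) spaced 30 min apart. AI and AII 1 μg/kg iv challenges given after each dose; the second pre-dose set served as control.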

Rattus norvegicus [7] = organism: Rattus norvegicus; assay: Effective dose was determined to increase the vasoResponse in rat; assay type: functional; method in brief: as §2
Rattus norvegicus [8] = assay: Change in heart rate was determined at a dose 30 mg/kg; assay type: functional; method in brief: as §3
Rattus norvegicus [9] = assay: Effect on vasopressor response caused by angiotensin I (AI) in anesthetized normotensive rat, administered intravenously at dose 0.010 mg/kg; assay type: functional; details: dose 0.01 mg/kg; route intravenous; method in brief: as §1
Rattus norvegicus [10] = assay: Percent change was determined in bradykinin depressor response in anesthetized normotensive rat, administered intravenously at dose 0.090 mg/kg; assay type: functional; details: dose 0.09 mg/kg; route intravenous
Method in brief: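 Male Charles River CD rats (380–500 g), pentobarbital Na 15 mg/kg plus barbital 220 mg/kg ip, tracheotomized, femoral artery/vein cannulated, kept at 37 °C. Control bradykinin 1 μg/kg iv depressor response, separate from angiotensin tests; drug iv in 0.9% saline (1 mL/kg, free base) 10 min later, Bk 5 min after each cumulative dose (0.0033–0.27 mg/kg). Maximum fall in arterial pressure versus control response; N = 8.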

Rattus norvegicus [11] = assay: Effect on systolic blood pressure was determined in renal hypertensive rat, administered orally at a dose 30 mg/kg; assay type: functional, Artery; details: route oral; method in brief: as §5
Rattus norvegicus [12] = assay: Percent decrease in angiotensin I pressor response was measured in rat, administered intravenously at dose 0.090 mg/kg; assay type: functional; details: dose 0.09 mg/kg; route intravenous
Method in brief: (§7)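 Anesthetized (pentobarbital Na 15 mg/kg + barbital 220 mg/kg ip), tracheotomized male Charles River CD rats, 380–500 g, femoral cannulas, heated board at 37 °C. Control pressor responses to angiotensin I 0.3 μg/kg then angiotensin II 0.1 μg/kg iv; drug iv in 0.9% saline (free base), AI and AII repeated at 5-min intervals, cumulative 0.01–0.81 mg/kg. Peak arterial pressure rise versus control.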

Canis familiaris [13] = assay: Effect on pressor response of angiotensin I in anesthetized dog, dose 0.9 mg/kg administered intravenously; assay type: functional, Canis lupus familiaris; details: route intravenous; method in brief: as §6
Rattus norvegicus [14] = assay: Activity against the bradykinin Response in anesthetized normotensive rat, administered intravenously at dose 0.010 mg/kg; assay type: functional; details: dose 0.01 mg/kg; route intravenous; method in brief: as §2
Canis familiaris [15] = assay: Effect on pressor response of angiotensin II in conscious dog at 60-65 min, dose 0.5 mg/kg administered orally; assay type: functional, Canis lupus familiaris; details: route oral; method in brief: as §4
Rattus norvegicus [16] = assay: Activity against the bradykinin Response in anesthetized normotensive rat, administered intravenously at dose 0.030 mg/kg; assay type: functional; details: dose 0.03 mg/kg; route intravenous; method in brief: as §2
[17] = Half life was determined; assay type: ADME; details: rat
Method in brief: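 Rats anesthetized with pentobarbital/barbital received a single iv dose, 0.2 or 0.08 mg/kg. AI 0.3 μg/kg iv given at 5 min, then every 10 min for 210 min. Half-life = time for the AI pressor response to fall to 50% of its peak inhibition.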

Rattus norvegicus [18] = assay: Percent decrease in angiotensin I pressor response was measured in rat, administered intravenously at dose 0.010 mg/kg; assay type: functional; details: dose 0.01 mg/kg; route intravenous; method in brief: as §7
Rattus norvegicus [19] = assay: Percent decrease in angiotensin I pressor response was measured in rat, administered intravenously at dose 0.81 mg/kg; assay type: functional; details: route intravenous; method in brief: as §7
Canis familiaris [20] = assay: Effect on pressor response of angiotensin II in anesthetized dog, dose 0.9 mg/kg administered intravenously; assay type: functional, Canis lupus familiaris; details: route intravenous; method in brief: as §6
Canis familiaris [21] = assay: Effect on pressor response of angiotensin I in conscious dog at 60-65 min, dose 2 mg/kg administered orally; assay type: functional, Canis lupus familiaris; details: route oral; method in brief: as §4
Rattus norvegicus [22] = assay: Activity against the bradykinin Response in anesthetized normotensive rat, administered intravenously at dose 0.090 mg/kg; assay type: functional; details: dose 0.09 mg/kg; route intravenous; method in brief: as §2
Canis familiaris [23] = assay: Effect on pressor response of angiotensin I in anesthetized dog, dose 0.3 mg/kg administered intravenously; assay type: functional, Canis lupus familiaris; details: route intravenous; method in brief: as §6
Rattus norvegicus [24] = assay: Effect on systolic blood pressure was determined in renal hypertensive rat, administered orally at a dose 10 mg/kg; assay type: functional, Artery; details: route oral; method in brief: as §5
Canis familiaris [25] = assay: Effect on pressor response of angiotensin I in conscious dog at 60-65 min, dose 1 mg/kg administered orally; assay type: functional, Canis lupus familiaris; details: route oral; method in brief: as §4
Rattus norvegicus [26] = assay: Hypotensive activity was determined in low-sodium treated rat, dose 10 mg/kg administered orally at 2 hr; assay type: functional; details: route oral
Method in brief: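 Male CD rats, 11 weeks old, kept on a sodium-deficient diet for 3 weeks and fasted overnight, were dosed orally with aqueous solutions (5 mL/kg), water as control. Systolic pressure measured by tail cuff at the stated post-dose time. ANOVA with Duncan's test.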

For `CCOC(=O)[C@H](CCc1ccccc1)N[C@@H](C)C(=O)N1C(=O)CC[C@H]1C(=O)O`, which ED50 (Rattus norvegicus [1]) is on record?
The ED50 was 0.13 mg/kg.

And the Change (Rattus norvegicus [2])?
Its Change is 22%.

And the Blood pressure (Rattus norvegicus [3])?
The Blood pressure was 189 mmHg.

What about the Blood pressure (Canis familiaris [4]) of the same molecule?
Its Blood pressure is 40 mmHg.

And the Heart rate (Rattus norvegicus [5])?
The Heart rate was 454 beats min-1.

What about the Blood pressure (Canis familiaris [6]) of the same molecule?
Its Blood pressure is 68 mmHg.

What about the ED50 (Rattus norvegicus [7]) of the same molecule?
The ED50 was 0.012 mg/kg.

What about the Heart rate (Rattus norvegicus [8]) of the same molecule?
Its Heart rate is 381 beats min-1.

And the Response (Rattus norvegicus [9])?
Its Response is 45 mmHg.

What about the Change (Rattus norvegicus [10]) of the same molecule?
The Change was 69%.

And the Activity (Rattus norvegicus [11])?
Its Activity is 204 mmHg.

And the Decrease (Rattus norvegicus [12])?
Its Decrease is 31%.

What about the Blood pressure (Canis familiaris [13]) of the same molecule?
Its Blood pressure is 28 mmHg.

And the Response (Rattus norvegicus [14])?
The Response was -58 mmHg.

What about the Blood pressure (Canis familiaris [15]) of the same molecule?
The Blood pressure was 48 mmHg.

And the Response (Rattus norvegicus [16])?
The Response was -61 mmHg.

And the half-life [17]?
Its half-life is 2 h.

What about the Decrease (Rattus norvegicus [18]) of the same molecule?
Its Decrease is 6%.

And the Decrease (Rattus norvegicus [19])?
The Decrease was 92%.

And the Blood pressure (Canis familiaris [20])?
Its Blood pressure is 73 mmHg.

What about the Blood pressure (Canis familiaris [21]) of the same molecule?
The Blood pressure was 8 mmHg.

And the Response (Rattus norvegicus [22])?
The Response was -61 mmHg.

And the Blood pressure (Canis familiaris [23])?
The Blood pressure was 46 mmHg.

And the Activity (Rattus norvegicus [24])?
Its Activity is 204 mmHg.

What about the Blood pressure (Canis familiaris [25]) of the same molecule?
The Blood pressure was 23 mmHg.

What about the Activity (Rattus norvegicus [26]) of the same molecule?
Its Activity is 148 mmHg.
